Columns and labels:
[1] = Inhibition of recombinant VZV TK assessed as [CH3-H3]dThd phosphorylation; parameters: species or system Human alphaherpesvirus 3
Outline: (§1)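 Purified recombinant VZV TK (7.75 ng), HSV-1 TK (226 ng) or cytosolic TK-1 (455 ng). Buffer: 50 mM Tris-HCl pH 8.0, 2.5 mM MgCl2, 10 mM DTT, 2.5 mM ATP, 1.0 mg/mL BSA, 10 mM NaF, 1 µM [CH3-3H]dThd final. Incubated 30 min at 37 °C (linear range) with graded compound concentrations. Product caught on DE-81 disks, washed, scintillation-counted. IC50 is 50% inhibition of dThd phosphorylation.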

Thymidine kinase = target: T1, Thymidine kinase (Human alphaherpesvirus 1, UniProt Q9QNF7); test: Inhibition of recombinant HSV-1 TK assessed as [CH3-H3]dThd phosphorylation; outline: as §1
T1 sequence (Q9QNF7 whole entry): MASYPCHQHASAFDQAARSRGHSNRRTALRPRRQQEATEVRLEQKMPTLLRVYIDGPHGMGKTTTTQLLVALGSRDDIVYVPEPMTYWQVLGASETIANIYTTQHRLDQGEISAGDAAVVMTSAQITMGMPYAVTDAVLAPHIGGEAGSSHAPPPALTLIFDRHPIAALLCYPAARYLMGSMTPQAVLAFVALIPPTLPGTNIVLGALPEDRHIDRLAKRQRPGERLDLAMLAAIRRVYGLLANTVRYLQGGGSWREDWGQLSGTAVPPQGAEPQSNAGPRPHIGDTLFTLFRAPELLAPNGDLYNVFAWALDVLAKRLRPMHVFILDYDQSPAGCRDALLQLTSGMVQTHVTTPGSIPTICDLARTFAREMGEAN

[2] = target: T2, Thymidine kinase, cytosolic (Homo sapiens, UniProt P04183); test: Inhibition of recombinant cytosolic TK-1 assessed as [CH3-H3]dThd phosphorylation; outline: as §1
T2 sequence (P04183 whole entry): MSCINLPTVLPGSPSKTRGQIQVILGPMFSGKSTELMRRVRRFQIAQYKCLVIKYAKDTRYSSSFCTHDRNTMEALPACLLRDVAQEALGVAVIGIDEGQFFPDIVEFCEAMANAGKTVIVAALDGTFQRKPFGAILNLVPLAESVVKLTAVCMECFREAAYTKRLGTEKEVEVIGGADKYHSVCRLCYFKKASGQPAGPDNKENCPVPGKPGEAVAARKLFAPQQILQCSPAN

OST [3] = test: Cytotoxicity against OST cells expressing VZV TK; assay type: cell-based; conditions: human
Outline: (§2)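 OST TK- control cells and OST TK- cells expressing HSV-1 TK or VZV TK were cultured 5 days with graded compound concentrations. Cells were then trypsinized and counted on a Coulter counter. CC50 is the concentration in µM that reduces cell number by 50%.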

OST [4] = test: Cytotoxicity against OST cells expressing HSV1 TK; assay type: cell-based; conditions: human; outline: as §2
Lung [5] = test: Biodistribution in lung of NMRI mouse assessed as standard uptake value after 2 mins; assay type: ADME, organism-based; conditions: in vivo
Heart [6] = test: Biodistribution in heart of NMRI mouse assessed as standard uptake value after 2 mins; assay type: ADME, organism-based; conditions: in vivo
Brain [7] = test: Biodistribution in brain of NMRI mouse assessed as standard uptake value after 2 mins; assay type: ADME, organism-based; conditions: in vivo
Blood [8] = test: Biodistribution in blood of NMRI mouse assessed as standard uptake value after 2 mins; assay type: ADME, organism-based; conditions: in vivo
Kidney [9] = test: Biodistribution in kidney of NMRI mouse assessed as standard uptake value after 60 mins; assay type: ADME, organism-based; conditions: in vivo, 1 h
Liver [10] = test: Biodistribution in liver of NMRI mouse assessed as standard uptake value after 60 mins; assay type: ADME, organism-based; conditions: in vivo, 1 h
[11] = Biodistribution in spleen/pancreas of NMRI mouse assessed as standard uptake value after 60 mins; assay type: ADME, organism-based; conditions: in vivo, 1 h
Intestine [12] = test: Biodistribution in intestine of NMRI mouse after 2 mins; assay type: ADME, organism-based; conditions: in vivo
Outline: (§3)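 Male NMRI mice (30-40 g) under ketamine/xylazine i.p. anesthesia received 0.1 mL of HPLC-purified 18F tracer (0.1 mCi/mL) or 11C tracer (1 mCi/mL) in water for injection via tail vein. Killed by decapitation at 2 or 60 min (n = 3 per time). Blood, organs and carcass weighed and gamma-counted. %ID = organ cpm/total cpm recovered. Blood mass taken as 7% of body mass. Mean ± SD.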

Brain [13] = test: Biodistribution in brain of NMRI mouse after 2 mins; assay type: ADME, organism-based; conditions: in vivo; outline: as §3
Blood [14] = test: Biodistribution in blood of NMRI mouse after 2 mins; assay type: ADME, organism-based; conditions: in vivo; outline: as §3
[15] = Biodistribution in carcass of NMRI mouse after 2 mins; assay type: ADME, organism-based; conditions: in vivo; outline: as §3
[16] = Biodistribution in urine of NMRI mouse after 60 mins; assay type: ADME, organism-based; conditions: in vivo, 1 h; outline: as §3
Kidney [17] = test: Biodistribution in kidney of NMRI mouse after 60 mins; assay type: ADME, organism-based; conditions: in vivo, 1 h; outline: as §3
Liver [18] = test: Biodistribution in liver of NMRI mouse after 60 mins; assay type: ADME, organism-based; conditions: in vivo, 1 h; outline: as §3
[19] = Biodistribution in spleen/pancreas of NMRI mouse after 60 mins; assay type: ADME, organism-based; conditions: in vivo, 1 h; outline: as §3
Lung [20] = test: Biodistribution in lung of NMRI mouse after 60 mins; assay type: ADME, organism-based; conditions: in vivo, 1 h; outline: as §3
Heart [21] = test: Biodistribution in heart of NMRI mouse after 60 mins; assay type: ADME, organism-based; conditions: in vivo, 1 h; outline: as §3
Intestine [22] = test: Biodistribution in intestine of NMRI mouse after 60 mins; assay type: ADME, organism-based; conditions: in vivo, 1 h; outline: as §3
Brain [23] = test: Biodistribution in brain of NMRI mouse after 60 mins; assay type: ADME, organism-based; conditions: in vivo, 1 h; outline: as §3
Blood [24] = test: Biodistribution in blood of NMRI mouse after 60 mins; assay type: ADME, organism-based; conditions: in vivo, 1 h; outline: as §3
[25] = Biodistribution in carcass of NMRI mouse after 60 mins; assay type: ADME, organism-based; conditions: in vivo, 1 h; outline: as §3
Kidney [26] = test: Biodistribution in kidney of NMRI mouse assessed as standard uptake value after 2 mins; assay type: ADME, organism-based; conditions: in vivo
Liver [27] = test: Biodistribution in liver of NMRI mouse assessed as standard uptake value after 2 mins; assay type: ADME, organism-based; conditions: in vivo
[28] = Biodistribution in spleen/pancreas of NMRI mouse assessed as standard uptake value after 2 mins; assay type: ADME, organism-based; conditions: in vivo
Lung [29] = test: Biodistribution in lung of NMRI mouse assessed as standard uptake value after 60 mins; assay type: ADME, organism-based; conditions: in vivo, 1 h
Heart [30] = test: Biodistribution in heart of NMRI mouse assessed as standard uptake value after 60 mins; assay type: ADME, organism-based; conditions: in vivo, 1 h
Brain [31] = test: Biodistribution in brain of NMRI mouse assessed as standard uptake value after 60 mins; assay type: ADME, organism-based; conditions: in vivo, 1 h
Blood [32] = test: Biodistribution in blood of NMRI mouse assessed as standard uptake value after 60 mins; assay type: ADME, organism-based; conditions: in vivo, 1 h
[33] = Partition coefficient, log P at pH 7.4; assay type: physicochemical; conditions: octanol/water
Outline: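 HPLC-purified radiotracer partitioned between 1-octanol and 0.025 M phosphate buffer pH 7.4. Vortexed 2 min at room temperature, centrifuged 5 min, aliquots of both phases gamma-counted. P = octanol cpm/buffer cpm after density and mass correction; n = 6.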

[34] = Drug uptake in human 293T cells transduced with LacZ gene after 1 hr; assay type: ADME, cell-based; conditions: hek-293t
Outline: (§4)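 Lentivirally transduced 293T cells (VZV-tk or LacZ control) plated in triplicate at 200 000 cells/well. After 24 h, 0.25 mL fresh medium with 5 µCi of the 18F tracer (3 h) or 30 µCi of the 11C tracer (1 h) added; 37 °C, 5% CO2. Cells washed thrice with ice-cold PBS, lysed, gamma-counted. Uptake given as % total radioactivity per mg protein (Bio-Rad assay); n = 3, unpaired two-sided t-test.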

[35] = Drug uptake in human 293T cells transduced with VZV-tk gene after 1 hr; assay type: ADME, cell-based; conditions: hek-293t; outline: as §4
Plasma [36] = test: Metabolic stability in mouse plasma assessed as radioactivity after 2 mins; assay type: ADME, cell-free
Outline: (§5)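 Normal mice given 0.35-0.4 mCi of 11C tracer i.v. and decapitated at 2 or 30 min (plasma; one mouse per time) or 30/60 min (urine). EDTA plasma separated by centrifugation; urine used untreated. Samples spiked with authentic compound and run on Oasis HLB in series with C18, eluted with 0.05 M ammonium acetate/acetonitrile 70:30 at 1 mL/min. 1-mL fractions gamma-counted; intact tracer taken as % recovered radioactivity.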

[37] = Biodistribution in urine of NMRI mouse after 2 mins; assay type: ADME, organism-based; conditions: in vivo; outline: as §3
Kidney [38] = test: Biodistribution in kidney of NMRI mouse after 2 mins; assay type: ADME, organism-based; conditions: in vivo; outline: as §3
Liver [39] = test: Biodistribution in liver of NMRI mouse after 2 mins; assay type: ADME, organism-based; conditions: in vivo; outline: as §3
[40] = Biodistribution in spleen/pancreas of NMRI mouse after 2 mins; assay type: ADME, organism-based; conditions: in vivo; outline: as §3
Lung [41] = test: Biodistribution in lung of NMRI mouse after 2 mins; assay type: ADME, organism-based; conditions: in vivo; outline: as §3
Heart [42] = test: Biodistribution in heart of NMRI mouse after 2 mins; assay type: ADME, organism-based; conditions: in vivo; outline: as §3
Plasma [43] = test: Metabolic stability in mouse plasma assessed as radioactivity after 30 mins; assay type: ADME, cell-free; conditions: 0.5 h; outline: as §5
[44] = Metabolic stability in mouse urine after 30 mins; assay type: ADME, tissue-based; conditions: read-out: Stability; outline: as §5
[45] = Metabolic stability in mouse urine after 60 mins; assay type: ADME, tissue-based; conditions: read-out: Stability; outline: as §5
[46] = Ratio of drug uptake in LV-VZVTK-1-P transduced cells to LV-LacZ-I-P transduced 293T cells after 1 hr; assay type: ADME, cell-based; conditions: human
Outline: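 Lentivirally transduced 293T cells (VZV-tk or LacZ control), plated in triplicate at 200 000 cells/well. After 24 h, given fresh medium with 30 µCi HPLC-purified 11C-labelled tracer per well, then 1 h at 37 °C in 5% CO2. Washed thrice in ice-cold PBS, lysed, gamma-counted, normalized to Bio-Rad protein (% total radioactivity/mg protein). VZV-tk/LacZ ratio, n = 3, unpaired Student t-test.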

O=c1nc2oc(-c3cccc(OCCF)c3)cc2cn1[C@H]1C[C@H](O)[C@@H](CO)O1
IC50 [1]: 53 µM
IC50 (Thymidine kinase): > 500 µM
IC50 [2]: > 500 µM
Activity (OST [3]): Not Active
Activity (OST [4]): Not Active

Nc1nc2c(ncn2CCC(CO)CO)c(=O)[nH]1 [PENCICLOVIR]
IC50 (Thymidine kinase): 11 µM

O=c1nc2oc(-c3cccc(O)c3)cc2cn1[C@H]1C[C@H](O)[C@@H](CO)O1
IC50 [1]: 2.6 µM
IC50 (Thymidine kinase): > 500 µM
IC50 [2]: > 500 µM
Activity (OST [3]): Not Active
Activity (OST [4]): Not Active

Nc1nc2c(ncn2CCC(CO)CF)c(=O)[nH]1 (centres undefined)
IC50 (Thymidine kinase): 9 µM

[11CH3]Oc1cccc(-c2cc3cn([C@H]4C[C@H](O)[C@@H](CO)O4)c(=O)nc3o2)c1
Drug uptake (Lung [5]): 1
Drug uptake (Heart [6]): 1
Drug uptake (Brain [7]): 0.1
Drug uptake (Blood [8]): 0.8
Drug uptake (Kidney [9]): 0.2
Drug uptake (Liver [10]): 0.7
Drug uptake [11]: 0.1
Drug uptake (Intestine [12]): 25.6 %ID
Drug uptake (Brain [13]): 0 %ID
Drug uptake (Blood [14]): 5.4 %ID
Drug uptake [15]: 25.3 %ID
Drug uptake [16]: 28.2 %ID
Drug uptake (Kidney [17]): 0.3 %ID
Drug uptake (Liver [18]): 3.7 %ID
Drug uptake [19]: 0.1 %ID
Drug uptake (Lung [20]): 0 %ID
Drug uptake (Heart [21]): 0 %ID
Drug uptake (Intestine [22]): 63.7 %ID
Drug uptake (Brain [23]): 0 %ID
Drug uptake (Blood [24]): 0.2 %ID
Drug uptake [25]: 3.5 %ID
Drug uptake (Kidney [26]): 12.4
Drug uptake (Liver [27]): 3.7
Drug uptake [28]: 2.7
Drug uptake (Lung [29]): 0
Drug uptake (Heart [30]): 0
Drug uptake (Brain [31]): 0
Drug uptake (Blood [32]): 0
logD [33]: 1.27
Drug uptake [34]: 0.24%
Drug uptake [35]: 12.8%
Stability (Plasma [36]): 98%
Drug uptake [37]: 0.2 %ID
Drug uptake (Kidney [38]): 21.7 %ID
Drug uptake (Liver [39]): 21.3 %ID
Drug uptake [40]: 2.4 %ID
Drug uptake (Lung [41]): 0.7 %ID
Drug uptake (Heart [42]): 0.5 %ID
Stability (Plasma [43]): 80%
remaining at 0.5 h [44]: 90%
remaining at 1 h [45]: 90%
Ratio [46]: 53

COc1cccc(-c2cc3cn([C@H]4C[C@H](O)[C@@H](CO)O4)c(=O)nc3o2)c1
IC50 [1]: 4.8 µM
IC50 (Thymidine kinase): > 500 µM
IC50 [2]: > 500 µM
Activity (OST [3]): Not Active
Activity (OST [4]): Not Active
